Source: PubChem (several laboratories)
Only some compounds are listed: those with a hit (about 2.6% of all), similar ones and a draw of the others.
proCasp7 act – counter-screen: procaspase-7 (human) activation; P55210; AID 463210; activation, % at 8.5 µM; recombinant procaspase-7, Ac-DEVD-pNA absorbance 405 nm; D23A/D198A/D206A triple mutant, cannot self-cleave; scale: DMSO 0, 5 µM enzyme 100; 0.093% of 330,000 active;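 active means percent activation above the screen-wide mean plus 3 SD, cut at about 25% in these data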
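buffer or medium = Zinc-free HEPES/NaCl buffer, pH 7.4 | material = Procaspase-7 triple mutant (PC-7 D3A) | input = 2 µM procaspase-7 mutant as dispensed | signal = Epi-absorbance of released pNA at 405 nm, two timepoints | timing = 1 h preincubation, 2 h reaction | replicates = singlicate compound testing | evaluation = % activation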
procasp3 activ – activators of human procaspase-3; P42574; recombinant procaspase-3 D3A, Ac-DEVD-pNA absorbance 405 nm; activation, % at 8.5 µM; 0.11% of 330,000 active;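 active means activation above the mean of all tested compounds plus 3 SD, cut at about 21% in these data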
Target sequence (P42574 whole entry D9A/D28A/D175A): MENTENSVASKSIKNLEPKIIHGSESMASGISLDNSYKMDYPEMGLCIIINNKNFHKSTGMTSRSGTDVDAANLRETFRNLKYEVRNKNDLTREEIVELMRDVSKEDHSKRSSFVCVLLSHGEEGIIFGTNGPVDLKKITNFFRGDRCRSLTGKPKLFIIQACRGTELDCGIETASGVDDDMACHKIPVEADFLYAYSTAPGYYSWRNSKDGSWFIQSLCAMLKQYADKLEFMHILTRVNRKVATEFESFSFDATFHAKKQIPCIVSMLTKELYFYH
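assay system = Procaspase-3 D3A mutant | signal = absorbance at 405 nm, 0 and 120 min | times = 1 h preincubation plus 2 h reaction at 25 °C | repeats = single replicate | read-out = % activation between DMSO and enzyme-spiked controls | medium = Zinc-free HEPES saline buffer with Triton X-100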
PolyA inh – blocks polyadenylation in yeast reporter cells; AID 1875; S. cerevisiae SKY197-pL101 polyadenylation reporter, beta-gal luminescence; efflux-impaired pdr1/pdr3 knockout yeast; score 100 = 6 SD above DMSO; activity score, % at 12 µM; 0.02% of 300,000 active;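 active means lowest replicate activity score at least 50, where 100 means six control SD above control mean; inconclusive means lowest score under 50 but half or more replicates reach 50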;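 further: yeast exposed to compound for 9 h at 30 °C; higher score means more reporter readthrough which indicates perturbed polyadenylation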
AHR act – human AHR activation | P35869 | AHR-responsive luciferase reporter cells, luminescence | activation, % at 5 µM | 2.5% of 320,000 active; in the data active means activation above about 47%
Of the large screens only hits and unclear results are named; the others gave an inactive call.

COc1cc(/C=C(\C#N)c2nc3ccccc3[nH]2)cc(OC)c1O	none
CC1=C(CC(=O)c2ccccc2)C(=O)c2ccccc2C1=O	AHR act 48.2
O=C(CCC1CCCCC1)Nc1cccc(C(=O)Nc2ccc(C(=O)O)cc2)c1	none
Cc1cccc(N2CCN(Cc3ccc([N+](=O)[O-])o3)CC2)c1C	AHR act 57.2
CCNC(=S)N(Cc1ccco1)Cc1cc2cc3c(cc2[nH]c1=O)OCCO3	AHR act 70.7
CC1CCN(C(=O)COC(=O)c2cccs2)CC1	none (no result: PolyA inh)
CC(Oc1ccc(Br)cc1)C(=O)N(C)CC(=O)Nc1ccc(N2CCOCC2)cc1 (stereo not drawn)	none
COc1ccc2nc(NNC(=O)c3cc(=O)c4ccccc4o3)sc2c1	AHR act 73.4
Oc1cccc(Nc2nc(NCC3CCCO3)c3ccccc3n2)c1 (stereo not drawn)	AHR act 79
Cc1ccc2nc(SCC(=O)NCc3ccc(F)cc3)[nH]c2c1	none
COc1ccc(OC)c(-c2csc(NC(=O)C3=COCCO3)n2)c1	AHR act 50
O=C(Nc1ccc(S(=O)(=O)NCc2ccccc2)cc1)Nc1ccc2c(c1)OCO2	AHR act 51.8
O=C(C1CCC(CNc2c(N3CCCCC3)c(=O)c2=O)CC1)N1CCCC1 (stereo not drawn)	none
Cc1cc(C)cc(OCC(=O)Nc2nc(-c3cccnc3)cs2)c1	AHR act 66.5
CC(=O)NNC(=S)Nc1cc(S(=O)(=O)N(C)C)ccc1C	none
Fc1ccc(Nc2nc(-c3ccncc3)nc3ccccc23)cc1	AHR act 52
Cc1c(C)c2c(C)nn(-c3ccccc3)c2[nH]c1=O	AHR act 96.2
Cc1noc(/C=C/c2ccccn2)c1[N+](=O)[O-]	none
CN(C)CC[n+]1ccc(C(=O)c2ccccc2)cc1	none
CN1CCC=C(C(=O)N2c3ccccc3Sc3ccc(Cl)cc32)C1	none
COC(=O)c1[nH]c2ccc(Br)cc2c1NC(=O)CN1CCCc2ccccc21	AHR act 48
O/C(=C\c1nc2ccccc2[nH]1)c1cccs1	none
CC(C)N(Cc1ccccc1)C(=O)COC(=O)c1cc[n+]([O-])cc1	none (no result: PolyA inh)
Cc1ccc(-c2csc(NC(=O)c3c(C)noc3C)n2)s1	AHR act 76.0 (no result: PolyA inh)
O=C(NNc1nc2c(F)cccc2s1)c1cc(=O)c2ccccc2o1	AHR act 79.7
Clc1ccc(-c2cnn3c(-c4ccncc4)ccnc23)cc1	AHR act 72
O=C(Nc1ccc([N+](=O)[O-])cn1)c1ccc2c(c1)OCO2	none
Cc1ccc(S(=O)(=O)NNC(=O)c2cc3cc4ccccc4nc3s2)cc1	none
C(=N\Nc1nc2ccccc2[nH]1)/c1ccc2ncccc2c1	none
O=C(N/N=C\c1ccc(-c2ccccc2[N+](=O)[O-])o1)C1COc2ccccc2O1 (stereo not drawn)	AHR act 65
Cc1ccsc1CNc1ncnc2ccc(-c3c(C)noc3C)cc12	AHR act 56 (no result: PolyA inh)
COc1ccc(N2C(=O)[C@@H]3[C@H](C2=O)[C@H]2c4ccccc4C=CN2[C@@H]3C(=O)Nc2ccccc2)cc1	AHR act 55.5 (no result: PolyA inh)
O=C1c2ccccc2C(=O)N1CCSc1ncn[nH]1	none
CCN(CC)S(=O)(=O)c1cccc(NC(=O)COC(=O)c2cncc(Br)c2)c1	none (no result: PolyA inh)
[O-][n+]1c2ccccc2c2n1CCCN=C2c1ccc(Cl)cc1	AHR act 51.0
CCOC(=O)/C(=N\Nc1ncnc2ccccc12)c1ccc(OC)cc1	none
CC1CCN(S(=O)(=O)c2ccc3c(c2)N(CC(=O)NCCCN2C(C)CCCC2C)C(=O)CO3)CC1 (stereo not drawn)	none
CC(=O)c1sc(N/N=C\c2ccc(Br)cc2)nc1C	none
Cc1ccc2nc(SC(C)C(=O)N3CCCCC3)[nH]c2c1 (stereo not drawn)	none
CN(C)c1ccc(-c2nnc(-c3ccccc3F)o2)cc1	AHR act 63.0
CCn1c(=O)c(-c2cc(=O)[nH][nH]2)c(O)c2ccccc21	none
COc1ccc(Cl)cc1NC(=O)CN(C)C(=O)CSc1ccc2c(c1)OCCO2	none (no result: PolyA inh)
COc1c2c(nc3occc13)C(CC=C(C)C)(OC)C(O)CC2 (stereo not drawn)	AHR act 65.2
O=C(Nc1ccc(Cl)cc1C(=O)Nc1ccc(Br)cn1)c1ccco1	AHR act 61.3
COc1ccccc1NC(=S)N1CCC(c2nc3cc(C)c(C)cc3[nH]2)CC1	AHR act 52.0
Cc1cc(C)c(-c2cc(NC(=O)CSc3nncn3C)n(-c3ccccc3)n2)cc1C	AHR act 64.4
CCOc1ccc(NC(=S)Nc2cc(C)[nH]n2)cc1	none
Cc1ccc(C(=O)N/N=C(/CC(=O)c2cccs2)C(F)(F)F)cc1	AHR act 62
COc1cc(OC)cc(C(=O)NCC(=O)NCC(c2ccco2)N2CCCCC2)c1 (stereo not drawn)	none (no result: PolyA inh)
O=C(C1CC1)N1CCN(S(=O)(=O)c2ccc3c(c2)OCCO3)CC1	AHR act 55.0
